ChEMBL document CHEMBL4334546, “Discovery of N-(Indazol-3-yl)piperidine-4-carboxylic Acids as RORγt Allosteric Inhibitors for Autoimmune Diseases” (ACS Med Chem Lett, 2020)
pIC50: −log10 of the molar value. ≈ marks a conversion by molar mass, not a printed value.

Key:
[1] = target: T1, Nuclear receptor ROR-gamma (Homo sapiens, UniProt P51449); assay: Allosteric inhibition of recombinant His6-tagged RORgammat LBD (unknown origin) expressed in Escherichia coli BL21(DE3) assessed as inhibition of biotin-labelled SRC-1 peptide recruitment preincubated for 15 mins followed by biotin-labelled SRC-1 peptide addition and measured after overnight incubation by TR-FRET assay
T1 sequence (P51449 whole entry): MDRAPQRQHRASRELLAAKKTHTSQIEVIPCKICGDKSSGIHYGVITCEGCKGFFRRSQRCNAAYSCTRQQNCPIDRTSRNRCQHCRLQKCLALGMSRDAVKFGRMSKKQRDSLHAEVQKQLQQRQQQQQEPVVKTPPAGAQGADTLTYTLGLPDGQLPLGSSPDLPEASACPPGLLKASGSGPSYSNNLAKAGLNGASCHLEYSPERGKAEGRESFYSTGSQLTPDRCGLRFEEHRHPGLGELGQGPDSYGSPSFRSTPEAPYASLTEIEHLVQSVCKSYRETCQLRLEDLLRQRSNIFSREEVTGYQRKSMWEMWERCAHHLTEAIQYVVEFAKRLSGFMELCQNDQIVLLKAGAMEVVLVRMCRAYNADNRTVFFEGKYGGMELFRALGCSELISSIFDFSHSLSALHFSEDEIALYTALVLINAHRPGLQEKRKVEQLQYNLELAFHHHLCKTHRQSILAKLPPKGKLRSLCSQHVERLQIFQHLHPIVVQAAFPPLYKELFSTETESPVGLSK

[2] = target: T1, Nuclear receptor ROR-gamma; assay: Allosteric inhibition of yeast GAL4 DNA domain-fused RORgammat LBD (97 to 518 residues) (unknown origin) expressed in HEK293T cells after 20 to 22 hrs by steady-glo luciferase assay; assay type: cell-based
[3] = target: T2, Peroxisome proliferator-activated receptor gamma (Homo sapiens, UniProt P37231); assay: Displacement of [3H]rosiglitazone from human recombinant PPARgamma LBD expressed in insect cells measured after 24 hrs by scintillation counting analysis
T2 sequence (P37231 whole entry): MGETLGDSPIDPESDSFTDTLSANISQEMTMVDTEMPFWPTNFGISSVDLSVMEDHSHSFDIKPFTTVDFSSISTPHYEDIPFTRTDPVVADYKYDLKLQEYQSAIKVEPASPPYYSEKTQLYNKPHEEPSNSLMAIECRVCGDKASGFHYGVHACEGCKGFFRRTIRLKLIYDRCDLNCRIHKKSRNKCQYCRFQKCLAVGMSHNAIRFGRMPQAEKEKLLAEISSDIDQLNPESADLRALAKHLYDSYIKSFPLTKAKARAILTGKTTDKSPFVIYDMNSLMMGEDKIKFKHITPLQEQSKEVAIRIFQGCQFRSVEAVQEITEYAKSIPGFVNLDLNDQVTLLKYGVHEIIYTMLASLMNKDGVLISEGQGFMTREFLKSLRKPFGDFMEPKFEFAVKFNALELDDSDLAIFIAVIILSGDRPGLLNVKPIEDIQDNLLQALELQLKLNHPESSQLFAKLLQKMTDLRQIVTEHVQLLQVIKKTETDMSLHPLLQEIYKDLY

[4] = target: T1, Nuclear receptor ROR-gamma; assay: Allosteric inhibition of RORgammaT in IL-1B/IL-23/IL-2/IL-6/T-Activator CD3/28 Dynabeads-stimulated human PBMC cells assessed as reduction in Th17 differentiation by measuring reduction in IL-17A level incubated for 4 days post-cell stimulation by ELISA
[5] = Clearance in Wistar Han rat at 0.5 mg/kg, iv or 1 mg/kg, po by LC-MS/MS analysis; assay type: ADME, organism-based; details: in vivo
[6] = Half life in Wistar Han rat at 0.5 mg/kg, iv or 1 mg/kg, po by LC-MS/MS analysis; assay type: ADME, organism-based; details: in vivo
[7] = Volume of distribution in Wistar Han rat at 0.5 mg/kg, iv or 1 mg/kg, po by LC-MS/MS analysis; assay type: ADME, organism-based; details: in vivo
[8] = Clearance in Beagle dog at 0.25 mg/kg, iv or 0.5 mg/kg, po by LC-MS/MS analysis; assay type: ADME, organism-based, Canis lupus familiaris; details: in vivo
[9] = Half life in Beagle dog at 0.25 mg/kg, iv or 0.5 mg/kg, po by LC-MS/MS analysis; assay type: ADME, organism-based, Canis lupus familiaris; details: in vivo
[10] = Volume of distribution in Beagle dog at 0.25 mg/kg, iv or 0.5 mg/kg, po by LC-MS/MS analysis; assay type: ADME, organism-based, Canis lupus familiaris; details: in vivo
[11] = Oral bioavailability in Wistar Han rat at 1 mg/kg by LC-MS/MS analysis; assay type: ADME, organism-based; details: in vivo
[12] = Oral bioavailability in Beagle dog at 0.5 mg/kg by LC-MS/MS analysis; assay type: ADME, organism-based, Canis lupus familiaris; details: in vivo
[13] = Protein binding in rat plasma; assay type: ADME, cell-free; details: read-out: PPB (converted)
[14] = Protein binding in dog plasma; assay type: ADME, cell-free, Canis lupus familiaris; details: read-out: PPB (converted)
[15] = Solubility of compound at pH 2; assay type: physicochemical; details: buffer
[16] = Solubility of compound at pH 7.4; assay type: physicochemical; details: buffer
[17] = Plasma concentration in C57BL/6 mouse at 1 mg/kg administered as single dose after 2 hrs; assay type: ADME, organism-based
In short: (§1)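 Acute pharmacodynamic model: mice received single doses across a dose range, and in this study both plasma compound concentration and Bcl-xL expression in thymocytes were measured to follow RORγt inhibition.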

[18] = Plasma concentration in C57BL/6 mouse at 3 mg/kg administered as single dose after 2 hrs; assay type: ADME, organism-based; in short: as §1
[19] = Plasma concentration in C57BL/6 mouse at 10 mg/kg administered as single dose after 2 hrs; assay type: ADME, organism-based; in short: as §1
[20] = Plasma concentration in C57BL/6 mouse at 30 mg/kg administered as single dose after 2 hrs; assay type: ADME, organism-based; in short: as §1
[21] = Plasma concentration in C57BL/6 mouse at 100 mg/kg administered as single dose after 2 hrs; assay type: ADME, organism-based; in short: as §1
[22] = Unbound clearance in Wistar Han rat at 0.5 mg/kg, iv or 1 mg/kg, po by LC-MS/MS analysis; assay type: ADME, organism-based; details: in vivo
[23] = species: Mus musculus; assay: animal or person; details: C57BL/6, 2 h, read-out: INH
[24] = species: Mus musculus; assay: animal or person; details: C57BL/6, 2 h, read-out: INH; remark: listed apart in the source
[25] = species: Mus musculus; assay: animal or person; details: C57BL/6, 2 h, read-out: INH; remark: listed apart in the source
[26] = species: Mus musculus; assay: animal or person; details: C57BL/6, 2 h, read-out: INH; remark: listed apart in the source
[27] = species: Mus musculus; assay: animal or person; details: C57BL/6, 2 h, read-out: INH; remark: listed apart in the source
[28] = species: Mus musculus; assay: animal or person; details: C57BL/6, 2 h

pIC50 [1]	pIC50 [2]	clearance [5] [mL/min/kg]	half-life [6] [h]	Vd [7] [L/kg]	clearance [8] [mL/min/kg]	half-life [9] [h]	Vd [10] [L/kg]	bioavailability [11] [%]	bioavailability [12] [%]	fraction unbound [13]	fraction unbound [14]	solubility [15] [µM]	solubility [16] [µM]	CL free [22] [mL/min/kg]	SMILES	also measured
8.30	6.40														O=C(O)c1ccc(-c2nn(C(=O)c3c(Cl)cccc3Cl)c3ccccc23)cc1	
8.22	7.05	76	0.4	0.8	4.5	1.4	0.4	16	45	0.013	0.013	< 2	147 (≈ 68.2 µg/mL)	5846	O=C(O)c1ccc(-c2nn(C(=O)c3c(Cl)cccc3C(F)(F)F)c3cccnc23)c(F)c1	pIC50 [3]: 5.70; pIC50 [4]: 7.48; concentration at 2 h [17]: 0.18 µM; concentration at 2 h [18]: 0.73 µM; concentration at 2 h [19]: 4.1 µM; concentration at 2 h [20]: 51 µM; concentration at 2 h [21]: 254 µM; inhibition in vivo at 1 mg/kg [23]: 17%; inhibition in vivo at 3 mg/kg [24]: 50%; inhibition in vivo at 10 mg/kg [25]: 69%; inhibition in vivo at 30 mg/kg [26]: 85%; inhibition in vivo at 100 mg/kg [27]: 74%; pIC50 [28]: 6.15
		13	3.7	0.6	1.4	3.1	0.3	35	65	0.013	0.003	28 (≈ 12.8 µg/mL)	153 (≈ 70.1 µg/mL)	1000	O=C(O)[C@@H]1CCN(c2nn(C(=O)c3c(Cl)cccc3C3CC3)c3cccc(F)c23)C[C@H]1O	
